Each structure is given as a SMILES string. Calls of active or inactive are those of the source. The calls are words filed in the database; no cut-off is given here.

In ChEMBL document CHEMBL2384970, “Development of peptidomimetic boronates as proteasome inhibitors” (Eur J Med Chem, 2013) one finds inhibition, Ki and Ratio Ki data, which are given here for twelve compounds.

The target in experiment [1] is Proteasome Macropain subunit (Homo sapiens) (UniProt P49721). In words: Inhibition of human 20S proteasome trypsin like activity using Boc-Leu-Leu-Arg-Arg-AMC as substrate at 20 uM measured over 10 mins by fluorescence assay. Particulars: in the assay text read “Boc-Leu-Arg-Arg-AMC” for “Boc-Leu-Leu-Arg-Arg-AMC”. Summed up:
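Tryptic activity of human erythrocyte 20S proteasome at 0.0025 mg mL1, 30 °C, in 50 mM Tris pH 7.4, 50 mM NaCl, 0.5 mM EDTA, 0.03% SDS, 7.5% DMSO. Compound at […]. Boc-Leu-Arg-Arg-AMC at […]. Continuous 10-min fluorescence reading (ex 380/em 460 nm) against a DMSO control.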

Experiment [2] concerns the target T1, Proteasome Macropain subunit MB1 (Homo sapiens, UniProt P28074).
T1 sequence (P28074 whole entry): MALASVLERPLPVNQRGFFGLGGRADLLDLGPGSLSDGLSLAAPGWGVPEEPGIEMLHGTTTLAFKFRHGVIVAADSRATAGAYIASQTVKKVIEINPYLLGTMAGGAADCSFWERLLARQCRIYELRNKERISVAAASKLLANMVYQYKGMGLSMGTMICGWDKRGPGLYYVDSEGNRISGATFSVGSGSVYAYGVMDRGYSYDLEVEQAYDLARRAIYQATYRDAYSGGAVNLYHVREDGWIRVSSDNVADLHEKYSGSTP
In words: Inhibition of human 20S proteasome chymotrypsin like activity using Suc-Leu-Leu-Val-Tyr-AMC as substrate measured over 10 mins by fluorescence assay.

Experiment [3] is filed under the species Homo sapiens. In words: Selectivity ratio of Ki for human 20S proteasome post-glutamyl peptide hydrolyzing activity to Ki for human 20S proteasome chymotrypsin like activity.
Experiment [4] deals with T2, Proteasome Macropain subunit MB1 (Homo sapiens) (UniProt P28074).
T2 sequence (whole entry): T1 sequence (P28074 whole entry)
The experiment can be described thus: Inhibition of human 20S proteasome chymotrypsin like activity using Suc-Leu-Leu-Val-Tyr-AMC as substrate at 20 uM measured over 10 mins by fluorescence assay relative to control. Put shortly:
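Screening run at a single […] inhibitor concentration against purified human erythrocyte 20S proteasome, using an equal amount of DMSO as the negative control. AMC fluorescence read at ex 380/em 460 nm continuously for 10 min.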

A short description of experiment [5]: Inhibition of bovine pancreatic alpha-chymotrypsin using Suc-Leu-Leu-Val-Tyr-AMC as substrate measured over 10 mins by fluorescence assay. Also noted: species or system Bos taurus. Put shortly: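 Bovine pancreatic alpha-chymotrypsin ([…] as printed) incubated at 20 °C with test compound in 50 mM Tris pH 8.0, 100 mM NaCl, 5 mM EDTA, 7.5% DMSO. Substrate at […] final. Product release followed over 10 min. Ki obtained from progress curves fitted to a 4-parameter IC50 equation and corrected for substrate.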

Experiment [6] addresses T3, Proteasome component C5 (Homo sapiens, UniProt P20618).
T3 sequence (P20618 whole entry): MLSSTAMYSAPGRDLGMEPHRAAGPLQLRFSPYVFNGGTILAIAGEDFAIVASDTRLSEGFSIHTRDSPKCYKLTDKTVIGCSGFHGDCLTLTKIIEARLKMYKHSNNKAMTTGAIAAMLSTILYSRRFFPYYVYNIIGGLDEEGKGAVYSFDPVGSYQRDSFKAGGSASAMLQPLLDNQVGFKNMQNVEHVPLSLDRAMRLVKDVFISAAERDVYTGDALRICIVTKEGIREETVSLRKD
The experiment can be described thus: Inhibition of human 20S proteasome post-glutamyl peptide hydrolyzing activity using Z-Leu-Leu-Glu-AMC as substrate measured over 10 mins by fluorescence assay.

Sequence of Proteasome Macropain subunit (Homo sapiens) (P49721 whole entry): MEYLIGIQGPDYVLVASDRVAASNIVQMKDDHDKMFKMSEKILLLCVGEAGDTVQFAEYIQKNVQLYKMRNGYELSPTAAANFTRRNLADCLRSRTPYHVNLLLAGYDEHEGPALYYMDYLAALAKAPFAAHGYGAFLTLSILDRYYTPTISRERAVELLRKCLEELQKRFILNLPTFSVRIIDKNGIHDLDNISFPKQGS

As to `CCN(CC)c1ccn(CC(=O)N[C@@H](CC(C)C)B(O)O)c(=O)c1`, the inhibition (as a rule, the relative decrease from the control value, in per cent) in experiment [1] is “inactive”. Besides, in experiment [2], the Ki – broadly, the dissociation constant of the complex between target and ligand, obtained from inhibition or displacement – came out at 800 nM. Also, in experiment [3], the Ratio Ki was 5.5. The inhibition in experiment [4] is above 40%.
As for `CC(C)C[C@H](NC(=O)Cn1ccc(N2CCOCC2)cc1=O)B(O)O`, the inhibition result in experiment [1] is “inactive”. The affinity in experiment [2] corresponds to a Ki of 1450 nM. This compound registered an inhibition in experiment [4] above 40%.
The like results for `CC(C)C[C@H](NC(=O)Cn1cc(Br)c2ncccc2c1=O)B(O)O` were, in that order, “inactive”, 170 nM and above 40%.
For the compound `CC(C)C[C@H](NC(=O)Cn1ccccc1=O)B(O)O`, the inhibition entry in experiment [1] is “inactive”. Moreover, affinity in experiment [2] was put at a Ki of 260 nM. For the same compound, the Ratio Ki in experiment [3] was 5.3. In experiment [4], this compound yielded an inhibition above 40%.
Consider `CC(C)C[C@H](NC(=O)[C@H](C)n1ccc2ncccc2c1=O)B(O)O`, for which the inhibition entry in experiment [1] was “inactive”. The Ki in experiment [2] came out at 1340 nM; in experiment [5], 9160 nM. Also, the Ratio Ki in experiment [3] was found to be 10. The inhibition in experiment [4] is above 40%.
In the case of `C=CCN1CCN(c2ccn(CC(=O)N[C@@H](CC(C)C)B(O)O)c(=O)c2)CC1`, in experiment [1], the inhibition result was “inactive”. The Ki in experiment [2] was 5900 nM; in experiment [6], “Not Active”. The compound also showed an inhibition in experiment [4] above 40%.
Take `CC(C)C[C@H](NC(=O)[C@H](Cc1ccccc1)NC(=O)c1cnccn1)B(O)O`: the inhibition in experiment [4] is above 40%.
With `CC(C)C[C@H](NC(=O)Cn1ccc2ncccc2c1=O)B(O)O`, in experiment [1], the inhibition result was “inactive”. In experiment [2], this compound yielded a Ki of 440 nM. For the same compound, the inhibition in experiment [4] was above 40%.
On to `CC(C)C[C@H](NC(=O)Cn1ccc(N2CCCCC2)cc1=O)B(O)O`, for which the inhibition entry in experiment [1] is “inactive”. The same compound displayed a Ki in experiment [2] of 300 nM. The compound further yielded an inhibition in experiment [4] above 40%.
Consider `CC(C)C[C@H](NC(=O)Cn1ccc(Nc2ccccc2)cc1=O)B(O)O`, for which the inhibition entry in experiment [1] was “inactive”. For the same compound, the figures for the Ki in experiment [2] and in experiment [5] were 98 nM and 12700 nM, respectively. Also, the Ratio Ki in experiment [3] amounted to 52. In addition, the inhibition in experiment [4] was above 40%.
As to `CC(C)C[C@H](NC(=O)Cn1ccc2c(c1=O)CCCN2C)B(O)O`, the inhibition entry in experiment [1] was “inactive”. The compound further showed a Ki in experiment [2] of 1620 nM. In experiment [4], this compound registered an inhibition above 40%.
Consider `CC(C)C[C@H](NC(=O)Cn1ccc(N2CCN(C)CC2)cc1=O)B(O)O`, for which, in experiment [1], the inhibition result is “inactive”. The same compound had an inhibition in experiment [4] of 30%.
